Data: ChEMBL document CHEMBL1128436, “Synthesis and biological evaluation of a new series of sterols as potential hypocholesterolemic agents” (1995)
Activity calls are given as the source filed them. No cut-off for these calls is given here.

Columns and labels:
[1] = biological target: Low-density lipoprotein receptor (Homo sapiens) (UniProt P01130); assay: Capability of derepressing the transcription of Low density lipoprotein receptor promoter in the presence of 25-hydroxycholesterol in CHO cells measured as maximum activity at 20 ug/mL; format: cell-based
Summary of the method: (§1)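 Stably transfected CHO clone S27/B30 (LDL receptor promoter fused to firefly luciferase), grown to confluence (2-3 days, 37 °C, 5% CO2). Then 24 h in serum-free assay medium (DMEM/Ham's F-12 3:1, 0.5% bovine albumin) with 25-hydroxycholesterol 0.5 μg/mL plus compound at 0.30-20 μg/mL from ethanol stock, triplicate wells. Lysate luciferase peak light per μg protein (Coomassie). EC30 = concentration giving 30% rise over control. MA = % specific induction at 20 μg/mL.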

CHO = assay: Capability of derepressing the transcription of SV40 promoter in CHO cells by luciferase assay; NA= Not active within the test range 0-20 ug/mL; format: functional, cell-based; conditions: Cricetulus griseus
Summary of the method: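 Counter-screen in CHO clone SV40/LN9, with luciferase driven by the SV40 promoter. Confluent monolayers were given compound at 0.30-20 μg/mL for 24 h in serum-free albumin assay medium, triplicate wells. Lysates were read for luciferase peak luminescence, normalized to lysate protein.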

[2] = biological target: Low-density lipoprotein receptor (Homo sapiens) (UniProt P01130); assay: Capability of derepressing the transcription of human Low density lipoprotein receptor promoter in the presence of 25-hydroxycholesterol in CHO cells by luciferase assay; format: cell-based; summary of the method: as §1
[3] = biological target: Low-density lipoprotein receptor (Homo sapiens) (UniProt P01130); assay: Capability of derepressing the transcription of human Low density lipoprotein receptor promoter in the presence of 25-hydroxycholesterol in CHO cells by luciferase assay; NA= Not active within the test range 0-20 ug/mL; format: cell-based; summary of the method: as §1
Cricetinae gen. sp. = assay: Total serum cholesterol level with relative to the control value (366(24)) in hamsters at a dose of 0.2% of diet for 1 week; format: functional, Cricetulus griseus
Mesocricetus auratus = species: Mesocricetus auratus; assay: Serum cholesterol level change relative to the control value (366(24)) in hamsters at a dose of 0.2% of diet for 1 week

Chain of Low-density lipoprotein receptor (Homo sapiens) (P01130 whole entry, the tested form may be a part): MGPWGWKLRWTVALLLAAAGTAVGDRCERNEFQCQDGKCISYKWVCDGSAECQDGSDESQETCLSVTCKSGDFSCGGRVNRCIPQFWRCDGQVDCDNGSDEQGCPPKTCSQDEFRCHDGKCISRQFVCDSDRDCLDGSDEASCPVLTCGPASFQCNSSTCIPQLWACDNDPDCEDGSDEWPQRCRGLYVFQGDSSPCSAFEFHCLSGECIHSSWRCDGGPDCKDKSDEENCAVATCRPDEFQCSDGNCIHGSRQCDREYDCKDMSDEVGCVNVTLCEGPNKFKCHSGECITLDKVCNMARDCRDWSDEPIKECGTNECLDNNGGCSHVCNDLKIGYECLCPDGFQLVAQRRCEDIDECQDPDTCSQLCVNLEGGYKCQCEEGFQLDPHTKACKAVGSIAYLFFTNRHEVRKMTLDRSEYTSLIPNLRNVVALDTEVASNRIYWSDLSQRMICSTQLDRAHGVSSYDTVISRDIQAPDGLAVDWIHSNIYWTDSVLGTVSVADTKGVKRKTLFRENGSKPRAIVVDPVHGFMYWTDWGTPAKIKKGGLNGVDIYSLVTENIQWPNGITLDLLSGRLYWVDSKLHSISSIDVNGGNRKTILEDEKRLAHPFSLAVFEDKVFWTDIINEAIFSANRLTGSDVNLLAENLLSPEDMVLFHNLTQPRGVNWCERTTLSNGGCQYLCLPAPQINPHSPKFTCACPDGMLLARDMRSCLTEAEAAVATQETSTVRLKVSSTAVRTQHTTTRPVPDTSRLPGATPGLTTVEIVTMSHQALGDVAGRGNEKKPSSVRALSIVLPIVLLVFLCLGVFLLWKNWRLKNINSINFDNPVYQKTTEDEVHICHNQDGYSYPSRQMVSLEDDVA

C=C(C)C[C@H]1C2CC[C@H]3[C@@H]4CC[C@H]([C@H](C)CCCC(C)C)[C@@]4(C)CC[C@@H]3[C@@]2(C)CC[C@H]1O (stereo not given in full)
MA [1]: 124% | Activity (CHO): inactive | EC30 [2]: 2.8 µM

C=CC[C@@H]1[C@H]2CC[C@@H]3[C@H](CC[C@]4(C)[C@@H]([C@H](C)CCCC(C)C)CC[C@@H]34)[C@@]2(C)CC[C@@H]1O
EC30 [3]: inactive

CC(C)CCC[C@@H](C)[C@H]1CC[C@H]2[C@@H]3CCC4[C@H](Cc5ccc(Cl)c(Cl)c5)[C@H](O)CC[C@]4(C)[C@H]3CC[C@]12C (stereo not given in full)
EC30 [3]: inactive

C=CC[C@@H]1C[C@@]2(C)C(CC[C@H]3[C@@H]4CC[C@H]([C@H](C)CCCC(C)C)[C@@]4(C)CC[C@@H]32)[C@H](CC=C)[C@@H]1O (stereo not given in full)
EC30 [3]: inactive

C=CC[C@H]1C2CC[C@H]3[C@@H]4CC[C@H]([C@H](C)CCCC(C)(C)O)[C@@]4(C)CC[C@@H]3[C@@]2(C)CC[C@H]1O (stereo not given in full)
MA [1]: 111% | EC30 [2]: 9.4 µM

C=C[C@H]1C2CC[C@H]3[C@@H]4CC[C@H]([C@H](C)CCCC(C)C)[C@@]4(C)CC[C@@H]3[C@@]2(C)CC[C@H]1O (stereo not given in full)
EC30 [3]: inactive

CC(C)CCC[C@@H](C)[C@H]1CC[C@H]2[C@@H]3CC[C@H]4[C@H](Cc5ccccc5)C(=O)CC[C@]4(C)[C@H]3CC[C@]12C
Total cholesterol (Cricetinae gen. sp.): 312 mg/dL | Relative change (Mesocricetus auratus): -15%

CCCC[C@H]1C2CC[C@H]3[C@@H]4CC[C@H]([C@H](C)CCCC(C)C)[C@@]4(C)CC[C@@H]3[C@@]2(C)CC[C@H]1O (stereo not given in full)
MA [1]: 88% | Activity (CHO): inactive | EC30 [2]: 20 µM

Cc1cccc(C[C@H]2C3CC[C@H]4[C@@H]5CC[C@H]([C@H](C)CCCC(C)C)[C@@]5(C)CC[C@@H]4[C@@]3(C)CC[C@H]2O)c1 (stereo not given in full)
EC30 [3]: inactive

C=CC[C@H]1C[C@H]2[C@@H]3CC[C@H]([C@H](C)CCCC(C)C)[C@@]3(C)CC[C@@H]2[C@@]2(C)CC[C@@H](O)CC12 (stereo not given in full)
EC30 [3]: inactive

CC(C)CCC[C@@H](C)[C@H]1CC[C@H]2[C@@H]3CCC4[C@H](Cc5ccc(CO)cc5)[C@H](O)CC[C@]4(C)[C@H]3CC[C@]12C (stereo not given in full)
EC30 [3]: inactive

CC(C)CCC[C@@H](C)[C@H]1CC[C@H]2[C@@H]3CCC4[C@H](Cc5cccc(F)c5F)[C@H](O)CC[C@]4(C)[C@H]3CC[C@]12C (stereo not given in full)
EC30 [3]: inactive

CC(C)CCC[C@@H](C)[C@H]1CC[C@H]2[C@@H]3CCC4[C@H](Cc5ccc(OCc6ccccc6)cc5)[C@H](O)CC[C@]4(C)[C@H]3CC[C@]12C (stereo not given in full)
EC30 [3]: inactive

C=C(Cl)C[C@H]1C2CC[C@H]3[C@@H]4CC[C@H]([C@H](C)CCCC(C)C)[C@@]4(C)CC[C@@H]3[C@@]2(C)CC[C@@H]1O (stereo not given in full)
EC30 [3]: inactive

C/C=C\C[C@H]1C2CC[C@H]3[C@@H]4CC[C@H]([C@H](C)CCCC(C)C)[C@@]4(C)CC[C@@H]3[C@@]2(C)CC[C@H]1O (stereo not given in full)
MA [1]: 72% | Activity (CHO): inactive | EC30 [2]: 26 µM

CC(C)CCC[C@@H](C)[C@H]1CC[C@H]2[C@@H]3CCC4[C@H](Cc5ccccc5F)[C@H](O)CC[C@]4(C)[C@H]3CC[C@]12C (stereo not given in full)
EC30 [3]: inactive

CC(C)CCC[C@@H](C)[C@H]1CC[C@H]2[C@@H]3CCC4[C@H](C/C=C/c5ccccc5)[C@H](O)CC[C@]4(C)[C@H]3CC[C@]12C (stereo not given in full)
EC30 [3]: inactive

CC(C)=CC[C@H]1C2CC[C@H]3[C@@H]4CC[C@H]([C@H](C)CCCC(C)C)[C@@]4(C)CC[C@@H]3[C@@]2(C)CC[C@H]1O (stereo not given in full)
EC30 [3]: inactive

CC(C)CCC[C@@H](C)[C@H]1CC[C@H]2[C@@H]3CCC4[C@H](C/C=C/CO)[C@H](O)CC[C@]4(C)[C@H]3CC[C@]12C (stereo not given in full)
EC30 [3]: inactive

CC(C)CCC[C@@H](C)[C@H]1CC[C@H]2[C@@H]3CCC4[C@H](Cc5ccc(C#N)cc5)[C@H](O)CC[C@]4(C)[C@H]3CC[C@]12C (stereo not given in full)
MA [1]: 55% | Activity (CHO): inactive | EC30 [2]: 9.9 µM

CC(C)CCC[C@@H](C)[C@H]1CC[C@H]2[C@@H]3CCC4[C@H](Cc5ccc(C(=O)O)cc5)[C@H](O)CC[C@]4(C)[C@H]3CC[C@]12C (stereo not given in full)
EC30 [3]: inactive

CC(C)CCC[C@@H](C)[C@H]1CC[C@H]2[C@@H]3CCC4[C@H](Cc5ccc(C(F)(F)F)cc5)[C@H](O)CC[C@]4(C)[C@H]3CC[C@]12C (stereo not given in full)
MA [1]: 58% | Activity (CHO): inactive | EC30 [2]: 12 µM

C=CC[C@@H]1C[C@@]2(C)C(CC[C@H]3[C@@H]4CC[C@H]([C@H](C)CCCC(C)C)[C@@]4(C)CC[C@@H]32)C[C@H]1O (stereo not given in full)
EC30 [3]: inactive

CC(C)CCC[C@@H](C)[C@H]1CC[C@H]2[C@@H]3CC[C@H]4CC(=O)CC[C@]4(C)[C@H]3CC[C@]12C
EC30 [3]: inactive

CC(C)CCC[C@@H](C)[C@H]1CC[C@H]2[C@@H]3CCC4[C@H](Cc5ccc(Cl)cc5)[C@H](O)CC[C@]4(C)[C@H]3CC[C@]12C (stereo not given in full)
MA [1]: 63% | Activity (CHO): inactive | EC30 [2]: 42 µM

CC(C)CCC[C@@H](C)[C@H]1CC[C@H]2[C@@H]3CCC4[C@H](Cc5cccc(I)c5)[C@H](O)CC[C@]4(C)[C@H]3CC[C@]12C (stereo not given in full)
MA [3]: inactive

C=CC[C@@H]1C(=O)CC[C@]2(C)[C@H]3CC[C@]4(C)[C@@H]([C@H](C)CCCC(C)C)CC[C@H]4[C@@H]3CC[C@@H]12
EC30 [3]: inactive | Total cholesterol (Cricetinae gen. sp.): 267 mg/dL | Relative change (Mesocricetus auratus): -27%

CC(C)CCC[C@@H](C)[C@H]1CC[C@H]2[C@@H]3CCC4[C@H](Cc5ccc(F)cc5F)[C@H](O)CC[C@]4(C)[C@H]3CC[C@]12C (stereo not given in full)
EC30 [3]: inactive

C/C=C(\C)C[C@H]1C2CC[C@H]3[C@@H]4CC[C@H]([C@H](C)CCCC(C)C)[C@@]4(C)CC[C@@H]3[C@@]2(C)CC[C@H]1O (stereo not given in full)
MA [1]: 72% | Activity (CHO): inactive | EC30 [2]: 18 µM

C=C(Br)C[C@H]1C2CC[C@H]3[C@@H]4CC[C@H]([C@H](C)CCCC(C)C)[C@@]4(C)CC[C@@H]3[C@@]2(C)CC[C@H]1O (stereo not given in full)
MA [1]: 131% | Activity (CHO): inactive | EC30 [2]: 3.2 µM

C=CC[C@H]1[C@H](O)CC[C@@]2(C)[C@@H]1CC[C@@H]1[C@@H]2CC[C@]2(C)[C@@H]([C@H](C)CCCC(C)C)CC[C@@H]12
EC30 [3]: inactive

COC(=O)c1ccc(C[C@H]2C3CC[C@H]4[C@@H]5CC[C@H]([C@H](C)CCCC(C)C)[C@@]5(C)CC[C@@H]4[C@@]3(C)CC[C@H]2O)cc1 (stereo not given in full)
MA [1]: 48% | Activity (CHO): inactive | EC30 [2]: 14 µM

COc1ccc(C[C@H]2C3CC[C@H]4[C@@H]5CC[C@H]([C@H](C)CCCC(C)C)[C@@]5(C)CC[C@@H]4[C@@]3(C)CC[C@H]2O)cc1 (stereo not given in full)
EC30 [3]: inactive

C#CC[C@H]1C2CC[C@H]3[C@@H]4CC[C@H]([C@H](C)CCCC(C)C)[C@@]4(C)CC[C@@H]3[C@@]2(C)CC[C@H]1O (stereo not given in full)
EC30 [3]: inactive

C=CC[C@@H]1C[C@H]2[C@@H]3CC[C@H]([C@H](C)CCCC(C)C)[C@@]3(C)CC[C@@H]2[C@@]2(C)CC[C@@H](O)CC12 (stereo not given in full)
EC30 [3]: inactive

CC/C=C/C[C@H]1C2CC[C@H]3[C@@H]4CC[C@H]([C@H](C)CCCC(C)C)[C@@]4(C)CC[C@@H]3[C@@]2(C)CC[C@H]1O (stereo not given in full)
EC30 [3]: inactive

CC(C)CCC[C@@H](C)[C@H]1CC[C@H]2[C@@H]3CCC4[C@H](Cc5cccc(F)c5)[C@H](O)CC[C@]4(C)[C@H]3CC[C@]12C (stereo not given in full)
EC30 [3]: inactive

CC(C)CCC[C@@H](C)[C@H]1CC[C@H]2[C@@H]3CCC4[C@H](Cc5ccc(C=O)cc5)[C@H](O)CC[C@]4(C)[C@H]3CC[C@]12C (stereo not given in full)
EC30 [3]: inactive
